Results pooled from the literature.
Lines come from different studies, so protocols differ.
FLT3 R834Q: Receptor-type tyrosine-protein kinase FLT3 (FLT3, Homo sapiens, UniProt P36888, R834Q)
FLT3 D835H: Receptor-type tyrosine-protein kinase FLT3 (FLT3, Homo sapiens, UniProt P36888, D835H)
FLT3: Receptor-type tyrosine-protein kinase FLT3 (FLT3, Homo sapiens, UniProt P36888)
FLT3 N841I: Receptor-type tyrosine-protein kinase FLT3 (FLT3, Homo sapiens, UniProt P36888, N841I)
FLT3 D835V: Receptor-type tyrosine-protein kinase FLT3 (FLT3, Homo sapiens, UniProt P36888, D835V)
FLT3 autoinhibited: Receptor-type tyrosine-protein kinase FLT3, autoinhibited (FLT3, Homo sapiens, UniProt P36888)
FLT3 D835Y: Receptor-type tyrosine-protein kinase FLT3 (FLT3, Homo sapiens, UniProt P36888, D835Y)

Compound	target	read-out	method	tested at	remaining binding [%]
CN(CCCC(F)(F)F)c1nccc(-c2cnn3ncccc23)n1	FLT3 R834Q	binding	–	1 µM	100
O=C(Nc1c[nH]nc1C(=O)NC1CCNCC1)c1cc(F)cc(F)c1	FLT3 D835H	binding	competition with immobilised ligand	1 µM	100
c1cnn2ncc(-c3ccnc(N4CCC45COC5)n3)c2c1	FLT3	binding	–	1 µM	85
Nc1ncc2c(n1)-c1c([nH]c3ccc(C#CC4CC4)cc13)CCCC2	FLT3 D835H	binding	competition with immobilised ligand	1 µM	88
CNCc1ccccc1-c1csc([C@@H](C)Nc2nc(C)nc3cc(OC)c(OC)cc23)c1	Receptor-type tyrosine-protein kinase FLT3 (FLT3, Homo sapiens, UniProt P36888, ITD)	cell-free assay	competition with immobilised ligand	1 µM	89
O=C(c1ccc(Nc2ncc(Cl)c(-c3cc4ccccc4s3)n2)cc1)N1CCC(N2CCCC2)CC1	FLT3 N841I	binding	competition with immobilised ligand	1 µM	0
CN([C@@H]1CCc2c(CC(=O)O)c3cc(S(C)(=O)=O)ccc3n2C1)S(=O)(=O)c1ccc(F)cc1	FLT3 D835V	cell-free assay	competition with immobilised ligand	1 µM	99
CN(C)c1ncc(F)c(-c2cnn3ncccc23)n1	FLT3	binding	–	1 µM	100
CCS(=O)(=O)c1cc2cc(C[C@](O)(CC(C)(C)c3ccc(F)cc3C(N)=O)C(F)(F)F)[nH]c2cn1	FLT3 N841I	cell-free assay	competition with immobilised ligand	1 µM	93
COc1ncc2cc3ccccc3nc2c1C#N	Receptor-type tyrosine-protein kinase FLT3 (FLT3, Homo sapiens, UniProt P36888, K663Q)	cell-free assay	competition with immobilised ligand	5 µM	97
O=C(NCCCN1CCOCC1)c1ccc(Nc2ncc(Cl)c(-c3ccc(Cl)s3)n2)cc1	Receptor-type tyrosine-protein kinase FLT3 (FLT3, Homo sapiens, UniProt P36888, D835V/ITD)	binding	competition with immobilised ligand	1 µM	1.8
Cc1nccc(COC(=O)N2C[C@@H]3[C@@H](CNC(=O)c4ccc5[nH]nnc5c4)[C@@H]3C2)n1	FLT3 autoinhibited	cell-free assay	competition with immobilised ligand	1 µM	93
c1cncc(-c2cccc(Nc3nccc(NC4CCCCC4)n3)c2)c1	FLT3	binding	competition with immobilised ligand	10 µM	0.35
C=CC(=O)N1CCC(C(=O)NCC(=O)N2CCN(c3nc(-c4cnc(N)nc4C(F)F)nc(N4CCOCC4)n3)CC2)CC1	FLT3 N841I	binding	competition with immobilised ligand	1 µM	100
COc1cnc(Nc2cccc(S(N)(=O)=O)c2)nc1N1CCN(c2ccccc2)CC1	FLT3 autoinhibited	binding	competition with immobilised ligand	1 µM	91
O=C(NCC1CCOCC1)c1n[nH]cc1NC(=O)c1c(F)cccc1F	FLT3 autoinhibited	binding	competition with immobilised ligand	1 µM	78
C[C@@H]1CCN(c2nccc(-c3cnn4ncccc34)n2)C1	FLT3 autoinhibited	binding	–	1 µM	78
O=C(NCCCN1CCOCC1)c1ccc(Nc2nccc(-c3cc4ccccc4s3)n2)cc1	Receptor-type tyrosine-protein kinase FLT3 (FLT3, Homo sapiens, UniProt P36888, F691L/ITD)	binding	competition with immobilised ligand	1 µM	37
CN(C)c1ncnc(-c2ccc3nc(Nc4cc(CN5CCN(C(=O)CC(F)(F)F)CC5)ccn4)[nH]c3c2)c1Cl	FLT3 D835Y	cell-free assay	competition with immobilised ligand	1 µM	38
CNC(=O)[C@@H]1CC[C@@H](n2c(-c3ccc4cnccc4c3)nc3ccc(C(=O)NCc4cccc(C(N)=O)c4)cc32)C1	FLT3 D835H	binding	competition with immobilised ligand	1 µM	100
CO[C@H]1CC[C@H](CNc2ccc(S(=O)(=O)NC(=O)c3ccc(N4CCN(CC5=C(c6ccc(Cl)cc6)CC(C)(C)CC5)CC4)cc3Oc3cnc4[nH]ccc4c3)cc2[N+](=O)[O-])CC1	FLT3 D835V	cell-free assay	competition with immobilised ligand	1 µM	100
C[C@@H](c1ccc(-n2cnc3c(N)ncnc32)cc1)N1CCc2nn(C)c(Cc3ccccc3)c2C1=O	FLT3 D835H	binding	competition with immobilised ligand	0.1 µM	94
F[C@@H]1CCN(c2nccc(-c3cnn4ncccc34)n2)C1	FLT3 D835Y	binding	–	1 µM	61
CCc1ccccc1C(=O)Nc1n[nH]c2c(C)c(F)c(C3C(C#N)=C(C)N(C)C(C)=C3C#N)cc12	FLT3 autoinhibited	cell-free assay	competition with immobilised ligand	1 µM	88
N[C@@H]1CCN(c2nccc(-c3cnn4ncccc34)n2)C1	FLT3	binding	–	1 µM	100
O=C(c1ccc(Nc2ncc(Cl)c(-c3ccc(Cl)s3)n2)cc1)N1CCC(N2CCCC2)CC1	FLT3 R834Q	binding	competition with immobilised ligand	1 µM	5.3
COc1cnc(Nc2cccc(S(N)(=O)=O)c2)nc1N1CCN(c2ccccc2)C(=O)C1	FLT3	binding	competition with immobilised ligand	1 µM	97
Cc1cc(-n2nc(Cc3cc(F)cc(C(F)(F)F)c3)nc2C)ccc1C(N)=O	FLT3 autoinhibited	cell-free assay	competition with immobilised ligand	1 µM	100
Cc1cnn2ncc(-c3ccnc(N(C)C)n3)c2c1	FLT3	binding	–	1 µM	98
O=C(c1ccc(Nc2nccc(-c3cc4ccccc4s3)n2)cc1)N1CCC(N2CCCC2)CC1	FLT3 N841I	binding	competition with immobilised ligand	1 µM	3.6
